The source of these data is PubChem BioAssay AID2372 (NMMLSC, 2010).

This test deals with Cell division control protein 42 homolog (Homo sapiens) (UniProt P60953). As to the kind of experiment: compound effect on Cdc42 GTP saturation binding, late-stage follow-up, mechanism study for Ras-family GTPase inhibitor project, biochemical, nucleotide-depleted protein, Mg buffer, varying GTP (AID 2372). To be noted: GST-Cdc42 beads, BODIPY-GTP binding, flow cytometry. The procedure, abridged:
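Assay system: Nucleotide-free GST-Cdc42 on glutathione beads | Amount: 4 µM GST-Cdc42 for bead loading | Medium: Buffer with 1 mM MgCl2, after 10 mM EDTA stripping | Compound: Single 10 µM compound dose versus DMSO vehicle | Incubation: EDTA depletion 20 min at 30 °C, compound pre-incubation 2 min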
In general terms: A flow cytometer gives signals particle by particle.

Sequence of Cell division control protein 42 homolog (Homo sapiens) (P60953 whole entry, looked up): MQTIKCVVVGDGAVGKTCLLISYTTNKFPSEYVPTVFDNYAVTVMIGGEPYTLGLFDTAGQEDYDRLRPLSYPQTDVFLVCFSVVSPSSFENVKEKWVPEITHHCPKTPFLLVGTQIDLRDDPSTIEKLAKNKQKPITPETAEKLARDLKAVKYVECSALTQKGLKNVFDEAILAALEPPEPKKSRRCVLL

As for `COc1ccc(C2CC(c3ccccc3)=NN2c2ccc(S(N)(=O)=O)cc2)cc1` (configuration not stated), the Bmax with compound (at 10 µM, stronger effect = lower value) is 1540. Further, the Kd of GTP with compound (measured here: GTP affinity with 10 uM compound) turned out to be 7.16 nM.
